For experiment [1], the system named is HaCaT. In words: Activation of AMPK/SIRT1 in human HaCaT cells assessed as nitric oxide production at 1 uM incubated for 1 hr by DAF-2D staining-based fluorescence assay. In kind it is cell-based. Put shortly: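 HaCaT keratinocytes grown in DMEM with 10% FBS and antibiotics. Cells treated 1 h (single-point 1 µM; dose-response at 5, 25, 50 µM). 5 µM DAF-2D added to complete medium. Cells then washed in PBS, trypsinized and analysed by flow cytometry for DAF fluorescence (ex 485/em 538 nm). Read-out is % DAF-positive cells relative to DMSO control.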

Experiment [2] has as its system C2C12. In words: Activation of AMPK/SIRT1 in mouse C2C12 cells assessed as increase in mitochondrial density at 30 uM after 16 hrs by Mitotracker Green staining-based confocal microscopy in presence of EX-527. The format is cell-based. Put shortly:
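C2C12 myoblasts plated overnight, then in serum-free HBSS pH 7.4 and treated 16 h at 30 µM, alone or with 5 µM inhibitor (EX-527 or compound C). Mitotracker Green at 200 nM final was added for the last 30 min. Cells were fixed in 4% paraformaldehyde, permeabilized with Triton X-100 and imaged by confocal microscopy with fixed settings. Alternatively, mitochondrial fluorescence was quantified in plates.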

The target in experiment [3] is T1, NAD-dependent protein deacetylase sirtuin-1 (Homo sapiens) (UniProt Q96EB6).
T1 sequence (whole entry): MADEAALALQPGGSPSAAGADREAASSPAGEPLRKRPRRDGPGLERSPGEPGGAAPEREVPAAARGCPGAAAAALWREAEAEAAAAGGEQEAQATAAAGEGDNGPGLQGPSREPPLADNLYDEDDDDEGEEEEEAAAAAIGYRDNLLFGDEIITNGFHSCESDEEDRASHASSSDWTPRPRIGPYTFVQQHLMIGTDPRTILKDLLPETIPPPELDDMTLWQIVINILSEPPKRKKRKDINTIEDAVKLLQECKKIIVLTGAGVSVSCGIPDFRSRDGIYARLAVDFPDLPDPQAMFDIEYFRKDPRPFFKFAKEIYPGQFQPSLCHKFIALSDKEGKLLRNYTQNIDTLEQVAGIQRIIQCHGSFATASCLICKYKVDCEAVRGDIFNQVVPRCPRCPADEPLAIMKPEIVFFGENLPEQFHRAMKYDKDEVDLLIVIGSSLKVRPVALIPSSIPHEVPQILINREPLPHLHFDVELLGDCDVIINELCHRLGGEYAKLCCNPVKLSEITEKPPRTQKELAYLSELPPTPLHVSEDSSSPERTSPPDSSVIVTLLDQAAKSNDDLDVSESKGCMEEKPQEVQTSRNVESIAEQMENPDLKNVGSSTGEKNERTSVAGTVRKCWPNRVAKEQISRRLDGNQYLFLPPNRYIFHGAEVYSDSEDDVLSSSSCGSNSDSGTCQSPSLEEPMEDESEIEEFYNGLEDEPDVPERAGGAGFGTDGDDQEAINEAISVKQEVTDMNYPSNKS
The experiment can be described thus: Activation of SIRT1 in human HaCaT cells assessed as H4K16 deacetylation at 1 uM after 1 hr by Western blotting method. In kind it is cell-based. Put shortly:
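HaCaT cells treated 1 h at 1 µM, DMSO as solvent control. Cells lysed in Laemmli buffer and immunoblotted for acetyl-H4K16 (1:1000), with total histone H4 as loading control. Bands quantified by densitometry. At least three independent experiments.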
A general note: In western blotting, separated proteins are transferred to a membrane and probed.

Experiment [4] deals with T1, NAD-dependent protein deacetylase sirtuin-1 (Homo sapiens). In words: Activation of full-length GST-tagged recombinant human SIRT1 assessed as enzyme activity obtained without subtraction of intrinsic fluorescence using p53-based untagged peptide as substrate at 50 uM after 30 mins by SIRTainty assay.
Experiment [5] deals with LoVo. In words: Antiproliferative activity against human LoVo cells assessed as cell viability after 72 hrs by MTT assay. In kind it is functional, cell-based. Put shortly: (§1)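 Cells grown in RPMI with 10% fetal calf serum and penicillin, seeded in sextuplicate at 3 × 10^3 cells/well. After 24 h, cells were exposed 72 h to 5–200 µM. Viability was measured by MTT and expressed as treated/untreated × 100. IC50 was calculated from three independent experiments, reported as mean ± SD.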
(Tetrazolium dyes change colour on reduction, which living cells bring about.)

The nature of experiment [6]: Antiproliferative activity against human SAN cells assessed as cell viability after 72 hrs by MTT assay. The format is functional, cell-based. Put shortly: as §1
Experiment [7] deals with HaCaT. The experiment can be described thus: Activation of AMPK/SIRT1 in human HaCaT cells assessed as nitric oxide production at 10 uM incubated for 1 hr in presence of EX-527 by DAF-2D staining-based fluorescence assay. The format is cell-based. Put shortly: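 HaCaT cells in DMEM with 10% FBS. DHP (10 µM) given for 1 h alone or together with 10 µM AMPK inhibitor compound C or 10 µM SIRT1 inhibitor EX-527. Intracellular NO read by flow cytometry after loading with 5 µM DAF-2D in medium (ex 485/em 538 nm). Expressed as % DAF-positive cells versus DMSO.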

The species entered for experiment [8] is Cavia porcellus. The experiment can be described thus: Antagonist activity at calcium channel in guinea pig smooth muscle assessed as inhibition of calcium-induced contraction in K+-depolarized aortic strips at 50 uM. Put shortly: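 Guinea-pig isolated aortic strips depolarized with 80 mM K+; read-out is percent inhibition of calcium-induced contraction.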

Experiment [9] concerns Caov-3 cell line. In words: Antiproliferative activity against human Caov3 cells assessed as cell viability after 72 hrs by MTT assay. The format is functional, cell-based. As to conditions: Caov-3, 72 h. Put shortly:
as §1

Active and inactive are the calls of the source. No cut-off for these calls is given here.

The values below come from ChEMBL document CHEMBL4428023, “1,4-Dihydropyridines Active on the SIRT1/AMPK Pathway Ameliorate Skin Repair and Mitochondrial Function and Exhibit Inhibition of Proliferation in Cancer Cells” (J Med Chem, 2016).

On to `CCOC(=O)C1=CN(C(=O)c2ccccc2)C=C(C(=O)OCC)C1c1ccccc1`, for which the outcome in experiment [1] and in experiment [3] was Active. Also, the result in [2] and in experiment [7] was inactive. In [4], the Activity was found to be 244%. Further, the IC50 in experiment [5] was 22 µM; in [6] it was 161 µM; in [9] it was more than 200 µM. Moreover, the inhibition in [8] was 12%.

For orientation: IC50 means the concentration that gives 50% inhibition. Broadly, the inhibition is the relative decrease from the control value, in per cent.
